# OX1R antag-1 – human HCRTR1 antagonism; inhibition, % at 5 µM; AID 434989; actives 0.43% (n = 330,000); O43613; CHO/OX1R cells, Fluo-8 calcium fluorescence, orexin A;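 active = inhibition above its plate's threshold, mean inhibition of all tested compounds on the plate plus 3 SD, cut at about 37% in these data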
# Target sequence (O43613 whole entry, looked up): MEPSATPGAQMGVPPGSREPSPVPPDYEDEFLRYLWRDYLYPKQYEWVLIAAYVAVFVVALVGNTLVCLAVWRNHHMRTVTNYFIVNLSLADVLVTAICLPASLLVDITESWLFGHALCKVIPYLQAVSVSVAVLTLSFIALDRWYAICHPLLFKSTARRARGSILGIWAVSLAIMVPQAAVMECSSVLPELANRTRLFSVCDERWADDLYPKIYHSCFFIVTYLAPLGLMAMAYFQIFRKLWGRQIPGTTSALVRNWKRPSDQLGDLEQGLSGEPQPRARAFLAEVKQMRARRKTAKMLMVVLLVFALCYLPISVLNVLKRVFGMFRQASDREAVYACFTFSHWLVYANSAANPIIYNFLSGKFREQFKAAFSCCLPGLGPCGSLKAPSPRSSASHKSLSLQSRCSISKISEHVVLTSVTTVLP
# OXTR agonist – agonists of human oxytocin receptor; P30559; CHO-OTR cells, Fluo-8 calcium fluorescence; normalized: DMSO 0%, oxytocin 100%; activation, % at 3 µM; actives 0.32% (n = 320,000); AID 2435;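 active = activation above the mean of all tested compounds plus 3 SD, cutoff set per screening run, cut at about 20% in these data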;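 note: peak over basal fluorescence ratio from a 100 s FLIPR kinetic read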
# V1R ag counter – activates human V1a receptor in oxytocin agonist counter-screen | P37288 | actives 0.25% (n = 320,000) | AID 2797 | activation, % at 3 µM | CHO-V1R cells, Fluo-8 calcium fluorescence, agonist mode; 0% DMSO, 100% 3 nM vasopressin;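 active = activation above the mean activation of all tested compounds plus 3 SD, per screening run, cut at about 20% in these data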;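 note: signal is peak over basal fluorescence ratio across a 100 second FLIPR read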
# CHO parental Ca – counter-screen: ATP calcium response change in parental CHO cells; AID 463079; inhibition, % at 5.6 µM; actives 0.63% (n = 330,000); parental CHO-K1, ATP-induced calcium, Fluo-8 fluorescence;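 active = inhibition above that plate's mean sample inhibition plus 3 SD, cut at about 26% in these data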
#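 Material: parental CHO cells / Compound: single nominal dose of 5.6 µM per compound / Signal: Fluo-8 fluorescence / Replicates: singlicate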
# OX1R antag-2 – blocks the human orexin 1 receptor; O43613; OX1R-expressing cells, FRET antagonist read-out; inhibition, % at 6.6 µM; actives 1.8% (n = 330,000); AID 485270; in the data active = inhibition mostly above about 38%, no sharp cut-off; inactive = mostly below about 40%
# OXTR potentiate – potentiates the human oxytocin receptor response. actives 0.061% (n = 320,000). activation, % at 3 µM. CHO-OTR cells, Fluo-8 calcium fluorescence, potentiator mode; 0% = oxytocin EC15, 100% = EC100. P30559;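 active = activation above that plate's cutoff, the mean activation of tested compounds plus 3 SD, cut at about 6.6% in these data, passing the limit was not always enough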
#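 Assay system: CHO cell line stably expressing human OTR | Also added: Oxytocin at about EC15, sub-maximal agonist stimulus | Times: Compound 6 min at room temperature before oxytocin, 100 s read | Measured by: Fluo-8 intracellular calcium fluorescence, ex 470-495, em 515-575 nm | Controls: EC15 oxytocin alone as 0%, 75 nM oxytocin as 100%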
# A number is an active result; - = inactive. Shown are actives, neighbours in structure and some others; about 2.7% of the full set was active somewhere.
SMILES,OX1R antag-1,OXTR agonist,V1R ag counter,CHO parental Ca,OX1R antag-2,OXTR potentiate
CCN(CC1COc2ccccc2O1)C(=O)c1ccc(Cl)c(S(=O)(=O)N2CC(C)OC(C)C2)c1 (stereo unspecified),-,-,-,-,49.8,-
Fc1ccc(-[n+]2nc(Nc3ccccc3)sc2-c2c(Cl)cccc2Cl)cc1,-,23,25,-,-,-
O=C(OCn1ncc(Cl)c(Cl)c1=O)c1ccc(F)cc1,-,-,-,32,-,-
C/C(=N\NC(=O)c1nnn(-c2nonc2N)c1CN(C)c1ccccc1)c1ccc(O)cc1,-,-,-,-,-,-
CC(C)NC(=O)c1noc2cc([N+](=O)[O-])ccc12,-,-,-,-,67,-
O=C(O)CN1C(=O)/C(=C2\C(=O)N(Cc3ccccc3Cl)c3ccccc32)SC1=S,-,-,-,-,-,-
CN(C)C(=O)c1noc2cc([N+](=O)[O-])ccc12,-,-,-,-,52,-
Cc1cc(C(=O)N/N=C/c2c(C)[nH]n(-c3ccccc3)c2=O)n[nH]1,-,-,-,-,-,-
N#C/C(=C\c1ccc(Sc2nc3ccccc3[nH]2)o1)c1ccccc1,56.5,-,-,-,73.6,-
C(#Cc1ccc2c(c1)COc1c3ccccc3nn1-2)c1ccccc1,-,-,-,-,-,-
CCOC(=O)C(C(=O)OCC)C(C)(C)/C(C)=N\Nc1ccc([N+](=O)[O-])cc1[N+](=O)[O-],-,-,-,-,-,-
c1ccc(CNc2ncnc3sccc23)cc1,-,-,-,-,-,-
CCOc1ccc(NS(=O)(=O)c2ccc(C(=O)N3CC(C)OC(C)C3)cc2)cc1 (stereo unspecified),73,58,51,42,-,-
Cc1ccccc1N=Nc1ccc(O)c2ncccc12,-,-,-,-,-,-
COc1ccc(C)cc1Nc1n[n+](-c2ccccc2)c(-c2c(Cl)cccc2Cl)s1,-,-,-,38,-,-
NC(=O)c1cc([N+](=O)[O-])ccc1NCc1cccc(N)c1,-,-,-,-,-,-
COc1ccc(NC(=O)C2CCCN(S(=O)(=O)c3cccc4cccnc34)C2)c(OC)c1 (stereo unspecified),-,-,-,-,-,-
Cc1nc2cc(-c3sccc3-n3cccc3)nn2c(C)c1C,-,-,-,-,52.1,-
NC(=S)NNc1ccnc2cc(Cl)ccc12,-,-,-,-,-,-
COc1ccc(S(=O)(=O)N2CCCCC2)cc1NC(=O)CCOc1cc(C)ccc1C,-,-,-,-,-,-
Cc1n[nH]c(=O)n1-c1ccc(OCc2ccccc2)cc1,-,-,-,-,-,-
CCc1ccc(NC(=O)c2cc3c(C)nc4ccccc4c3o2)cc1,-,-,-,-,60,-
COc1ccc(/C=C(\NC(=O)/C=C/c2ccco2)C(=O)NCCc2nc3ccccc3[nH]2)cc1,-,-,-,-,-,-
Cc1cc(C(=O)N/N=C/c2cc(Cl)cc([N+](=O)[O-])c2O)n[nH]1,-,-,-,-,66,-
CC(C)(C)N(Cc1ccccc1)C(=O)COC(=O)/C=C/c1ccc2c(c1)OCO2,-,-,-,-,-,-
SMILES,OX1R antag-1,OXTR agonist,V1R ag counter,CHO parental Ca,OX1R antag-2,OXTR potentiate
O=C(Nc1ccc2c(c1)CN(Cc1ccccc1O)CC2)C1CCCO1 (stereo unspecified),-,-,-,-,-,-
O=S(=O)(NCCOCC(F)(F)F)c1ccc2oc3ccccc3c2c1,56,-,-,59,-,-
Cc1c(O)c(CN2CCCC2)cc2c3c(c(=O)oc12)CCC3,-,-,-,-,-,-
O=[N+]([O-])c1c(Nc2cccc(O)c2)cc(Cl)c2nonc12,47,-,-,43,94,-
O=S(=O)(c1cccs1)N1CCCc2ccccc21,-,-,-,56,-,-
CCOC(=O)c1c(C)[nH]c(C)c1S(=O)(=O)N1CCN(c2cccc(C)c2)C(C)C1 (stereo unspecified),-,-,-,-,-,-
Cc1ccc(-n2ncc3c2CC(C)(C)CC3NC(=O)CCc2ccc(=O)[nH]n2)cc1 (stereo unspecified),-,-,-,-,-,-
N=c1c(C(=O)NC2CCCC2)cc2c(=O)n3ccccc3nc2n1C1CCCC1,-,-,-,-,-,-
O=C(NC(=S)NNC(=O)c1cccs1)c1ccco1,-,-,-,-,-,-
